Only some compounds are listed: those with a hit (about 1.5% of all), similar ones and a draw of the others.
APJ ag: agonists of human apelin receptor APJ, primary screen, CHO-K1 cells, PathHunter beta-arrestin, luminescence | 0.11% of 330,000 active | 0% DMSO wells, 100% apelin | activation, % at 20 µM | P35414;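 active means activation more than six SD over the plate average, tested at 20 µM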;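 further: 0% = DMSO alone and 100% = apelin-13 at 10 nM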
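Assay system: engineered CHO-K1 APJ arrestin reporter cells; Amount: 1000 CHO-K1 reporter cells seeded per well; Dosing: one dose, 20 µM compound, 1% DMSO; Times: compound stimulation 90 min at 25 °C, detection 60 min; Measured by: luminescent beta-gal fragment complementation, chemiluminescent substrate; Read-out: APJ–arrestin association signal; Controls: DMSO vs Apelin-13 10 nM.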
CXCR6 block: CXCR6 receptor inhibitors, primary screen, cell-based, beta-arrestin, luminescence, CHO-K1 PathHunter, 1536-well; 0.36% of 360,000 active; inhibition, % at 20 µM; C-X-C chemokine receptor type 6 (Homo sapiens), O00574; in the data active means inhibition above about 34%, passing the limit was not always enough;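 further: antagonist mode with CXCL16 agonist at 10 nM final; 0% = 10 nM CXCL16 with DMSO and 100% = unstimulated wells without agonist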
Target sequence (O00574 whole entry, looked up): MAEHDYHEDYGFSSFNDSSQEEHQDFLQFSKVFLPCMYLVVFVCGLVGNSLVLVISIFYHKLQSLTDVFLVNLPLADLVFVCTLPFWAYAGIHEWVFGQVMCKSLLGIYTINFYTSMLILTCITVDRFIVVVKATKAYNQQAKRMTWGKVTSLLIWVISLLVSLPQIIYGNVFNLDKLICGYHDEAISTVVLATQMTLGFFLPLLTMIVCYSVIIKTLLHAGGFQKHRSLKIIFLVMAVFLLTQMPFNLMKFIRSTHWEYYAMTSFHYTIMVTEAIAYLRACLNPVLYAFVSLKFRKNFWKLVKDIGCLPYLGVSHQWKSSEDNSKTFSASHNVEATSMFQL
EBI2 antag: EBI2 receptor antagonists, beta-arrestin recruitment, primary screen, cell-based, luminescence, 7a,25-OHC stimulation, uHTS | 7a,25-OHC stimulated | AID 651636, 2012 | G-protein coupled receptor 183 (Homo sapiens), P32249 | 0.81% of 360,000 active | inhibition, % at 5 µM; in the data active means inhibition above about 38%;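 further: enzyme fragment complementation signal reports receptor beta-arrestin coupling in cells; 0% = agonist plus DMSO wells and 100% = wells without agonist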
Target sequence (P32249 whole entry, looked up, the tested form may be a part): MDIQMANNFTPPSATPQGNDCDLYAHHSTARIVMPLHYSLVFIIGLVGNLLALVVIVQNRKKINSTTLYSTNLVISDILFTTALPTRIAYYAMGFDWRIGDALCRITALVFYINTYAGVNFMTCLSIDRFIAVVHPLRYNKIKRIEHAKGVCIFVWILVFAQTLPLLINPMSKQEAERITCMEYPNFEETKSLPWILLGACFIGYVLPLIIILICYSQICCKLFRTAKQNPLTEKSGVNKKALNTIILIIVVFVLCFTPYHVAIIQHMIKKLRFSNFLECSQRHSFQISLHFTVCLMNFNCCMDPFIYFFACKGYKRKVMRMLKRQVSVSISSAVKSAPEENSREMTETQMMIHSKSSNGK
CCR6 antagonist: CCR6 receptor antagonists, primary screen, cell-based, CHO-K1, luminescence, beta-arrestin, uHTS; 0.49% of 340,000 active; AID 493098, 2011; CHO-K1 CCR6 PathHunter beta-arrestin, CCL20-stimulated; inhibition, % at 20 µM;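 active means compounds whose inhibition of the agonist-driven luminescence signal at 20 µM reaches about 50%, limit read from the data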;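 further: cells stimulated with CCL20 at 14 nM final; plate controls were DMSO with CCL20 for no effect and DMSO without agonist for full effect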
APJ antag: antagonists of human apelin receptor APJ, primary screen, CHO-K1 cells, beta-arrestin complementation, luminescence; inhibition, % at 20 µM; P35414; 0.32% of 330,000 active;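 active means inhibition above about 40% at 20 µM, limit read from the data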;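 further: cells challenged with 10 nM apelin-13 agonist together with compound; plate controls were apelin-13 plus DMSO wells for no effect and DMSO wells lacking apelin-13 for full effect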
EBI2 antag conf: EBI2 antagonist hit retest, beta-arrestin, confirmation, cell-based, single concentration, luminescence, 7a,25-OHC stimulation. shares compounds with EBI2 antag. 7a,25-OHC antagonism. inhibition, % at 5 µM. 29% of 2,400 active. AID 651997, 2013;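 active means inhibition of at least 50%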
EBI2 ag: EBI2 agonist activity of antagonist hits, confirmation, counter-screen for EBI2 antagonist project, cell-based, single concentration, agonist mode, luminescence; shares compounds with EBI2 antag; activation, % at 5 µM; 2,400 tested, under 10 active; EBI2-expressing cells, 60 min; 0% vehicle, 100% 7α,25-dihydroxycholesterol control;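 active means activation of at least 50%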
bGal counter: E. coli beta-galactosidase enzyme inhibition, confirmation, counter-screen for EBI2 antagonist project, biochemical, luminescence, single concentration. shares compounds with EBI2 antag. purified beta-galactosidase, luminescent Galacton Star, 15 min. inhibition, % at 5 µM. 1% of 2,400 active. AID 652176, 2013;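 active means replicate-average signal at least 3 plate SD below neutral wells, shown as high inhibition, flagging enzyme-inhibiting false positives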;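 further: 0% = DMSO wells with enzyme and 100% = wells lacking enzyme; higher means stronger loss of beta-gal luminescence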
Numbers without * were called inactive; x = no result given.

SMILES | APJ ag | CXCR6 block | EBI2 antag | CCR6 antagonist | APJ antag | EBI2 antag conf | EBI2 ag | bGal counter
Cc1ccc(CNC(=O)C2CCN(S(=O)(=O)c3c(C)noc3/C=C/c3ccco3)CC2)cc1 | -4 | 11 | 65* | 16 | -2 | 49 | 2 | 2
O=C(CNc1ccc(Br)cc1)c1ccc(O)cc1 | -3 | 2 | 0 | 39 | 35 | x | x | x
CCN(CC(=O)NCc1ccc(Cl)cc1)C(=O)/C=C/c1ccccc1 | -4 | -4 | 76* | 10 | 11 | 34 | 1 | 0
CC(C)NS(=O)(=O)c1ccc(OCC(=O)N(C)Cc2ccccc2)cc1 | -5 | 4 | 2 | 8 | -22 | x | x | x
CCc1nc2ccccc2c(C(=O)OCC(=O)Nc2cccc(S(=O)(=O)N3CCOCC3)c2)c1C | 8 | -12 | -1 | -10 | -17 | x | x | x
Cn1cccc1CC(=O)N/N=C\c1ccccc1 | -4 | -9 | 44* | 5 | 8 | 11 | -1 | -6
CS(=O)(=O)c1nc(-c2ccccc2)cc(-c2ccccc2)c1C#N | 0 | 10 | 56* | 5 | -26 | 55* | 0 | 9
c1ccc(CNc2nc(NCC3CC3)nc3cc(-c4ccccc4)sc23)cc1 | x | 6 | 63* | x | x | 48 | -1 | -8
CCOc1ccc(NC(=O)CN2CCN(C3c4ccccc4-c4ccccc43)CC2)cc1 | -4 | -7 | 68* | 4 | 2 | 49 | 0 | 3
CC(C)c1ccc(C(C)NCCS(=O)(=O)c2ccc(Br)cc2)cc1 (stereo not drawn) | -3 | 6 | 78* | 28 | 10 | 61* | 0 | 5
Cc1nn(-c2ccccc2)c2sc(C(=O)N3CCCCC3)cc12 | -1 | 1 | 4 | -12 | 18 | x | x | x
COc1cc(OC)cc(C(=O)NCC(=O)OCC(=O)NC2CCCc3ccccc32)c1 (stereo not drawn) | -1 | 2 | -2 | 10 | 5 | x | x | x
COc1ccc(-c2nc(N)ncc2-c2ccccc2)c(O)c1 | -2 | 2 | 61* | 2 | -13 | 6 | -1 | -9
CC1=C(C(=O)OC2CCCCC2)C(c2ccc(O)cc2)NC(=O)N1 (stereo not drawn) | -2 | -1 | -3 | -4 | -7 | x | x | x
Cc1cccc(C)c1CC(=O)N1CCOCC1 | -1 | -20 | -11 | 2 | -10 | x | x | x
COC(C(=O)N/N=C(\C)c1ccc(O)cc1)c1ccccc1 (stereo not drawn) | -1 | -5 | -1 | -2 | -5 | x | x | x
COc1cccc(N2CCN(C(=O)c3cc(-c4ccc(F)cc4)[nH]c3C)CC2)c1 | -1 | -4 | 89* | -6 | -2 | 69* | -1 | -14
NC(=O)CSc1nnc(-c2ccc(O)cc2)n1Cc1ccco1 | 5 | -3 | -9 | -1 | 0 | x | x | x
O=C(/C=C/c1ccccc1O)c1ccco1 | -4 | 11 | -9 | 28 | 8 | x | x | x
CC(NC(=O)C(Cc1ccccc1)=NO)c1ccccc1 (stereo not drawn) | x | 12 | 17 | 6 | x | x | x | x
CC(C)Nc1nc(Cl)nc(N(C#N)CN2C(=O)c3ccccc3C2=O)n1 | -2 | 20 | 56* | 17 | 0 | 53* | 0 | 6
O=C(CCNC(=O)c1ccc(Br)cc1)Nc1cc(Cl)ccc1-n1cncn1 | 7 | -2 | -1 | 2 | -6 | x | x | x
CCn1c(=O)cc(C(=O)OC)sc1=Nc1ccc(F)c(F)c1 | -1 | 8 | 51* | 14 | 13 | 53* | 2 | 6
Cc1cc(OCC(=O)N2CCN(c3ccccn3)CC2)cc(C)c1Br | 3 | 5 | 62* | -3 | -5 | 65* | 1 | -2
O=[N+]([O-])c1ccc(N2CCCCC2)cc1NCCOc1ccccc1 | -2 | 9 | 44* | 20 | 27 | 35 | -1 | -10
SMILES | APJ ag | CXCR6 block | EBI2 antag | CCR6 antagonist | APJ antag | EBI2 antag conf | EBI2 ag | bGal counter
Cc1ccc(OCC(=O)N2CCN(C(=O)c3ccncc3)CC2)cc1 | -1 | -2 | 44* | -6 | 2 | 27 | 2 | 4
CCOC(=O)CN1CCC(c2cc(-c3ccc(Cl)cc3)n[nH]2)CC1 | 0 | 4 | 40* | 10 | 10 | 37 | -2 | -5
O=c1c2c(nc3n1CCS3)c1cc(F)ccc1n2Cc1cc(=O)n2cc(Cl)ccc2n1 | -5 | x | x | 5 | -12 | x | x | x
O=C(NCCc1ccccc1)C1CCC(Cn2c(=O)c3ccccc3n(Cc3cccc(F)c3)c2=O)CC1 (stereo not drawn) | -3 | 9 | 61* | 6 | 10 | 29 | -2 | -9
O=C(Nc1ccccc1N1CCCCC1)C1CCN(C(=O)c2ccc(Cl)cc2)CC1 | -8 | -1 | 58* | 12 | 18 | 6 | 2 | -11
Cc1ccc(C2=CC(=O)C[C@H](c3ccc(F)cc3)C2)cc1 | -3 | 12 | 70* | 26 | 9 | 36 | 2 | 6
Nc1ccc(Nc2nc(-c3cc4ccccc4oc3=O)cs2)cc1 | -2 | -6 | 12 | 11 | -42 | x | x | x
CN1CCN(S(=O)(=O)c2ccc(NC(=O)c3ccc(F)cc3)cc2)CC1 | -4 | 4 | -1 | 9 | 14 | x | x | x
O=C(N/N=C/c1ccc(N2CCOCC2)s1)c1ccccc1Cl | -3 | -8 | -3 | 18 | 2 | x | x | x
CCCCOC1CC(c2ccc(OCc3ccc(OC)cc3)c(OC)c2)N(C)O1 (stereo not drawn) | -1 | -8 | 9 | 11 | 15 | x | x | x
COc1ccc(N2CCC(CNS(=O)(=O)c3cccc(C(F)(F)F)c3)C2)cc1 (stereo not drawn) | -2 | -2 | 8 | 20 | -1 | x | x | x
C=CCc1cccc(CNc2nc3ccccc3n2CCN2CCOCC2)c1O | -4 | 25 | 83* | 14 | -24 | 84* | -1 | 7
O=C(CN1CCCCCC1)Nc1ccccc1Cl | -1 | 6 | 1 | 22 | 10 | x | x | x
CCOC(=O)N=Nc1c(O)n(CC(=O)OC)c2ccccc12 | -2 | -2 | 4 | 12 | 2 | x | x | x

Bioassay records as filed in PubChem BioAssay.
